Screens as filed in PubChem.
MrgX1 antag: antagonists of human MrgX1 receptor, primary screen, HEK293 cells, Fluo-4 calcium flux; B-score at 10 µM; 1.3% of 310,000 active; BAM8-22 antagonism; stronger effect = lower value;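 active = calcium-response B-score plate-corrected more than 3 library SD below zero, starting fluorescence within 5 deviations, no agonist response on first addition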;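 note: peak minus trough fluorescence over baseline after final BAM8-22 challenge near maximal dose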
MrgX1 agonist: agonists of human MrgX1 receptor, primary screen, HEK293 cells, Fluo-4 calcium flux; AID 588627, 2011; 0.44% of 310,000 active; Fluo-4 calcium fluorescence, agonist mode; stronger effect = higher value; B-score at 10 µM; Mas-related G-protein coupled receptor member X1 (Homo sapiens), Q96LB2;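 active = calcium response B-score plate-corrected fluorescence ratio at least 3 library SD, with starting fluorescence B-score inside 5 SD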
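Material: MrgX1-expressing HEK293 cells; input: 15,000 cells per well; doses: test compound given as first of three sequential additions; schedule: overnight plating before 1 h dye loading; technique: Fluo-4 NW calcium-flux fluorescence, kinetic read; evaluation: baseline-normalised fluorescence change ratio, B-scored; control set: plate-wise positive and negative controls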
RGS4 inh: RGS4 inhibitors, primary screen, cell-based, HEK293 M3R inducible RGS4, calcium flux; Fluo-4 calcium flux; stronger effect = higher value; triggered by carbachol at its EC20; B-score at 10 µM; 0.45% of 310,000 active; Regulator of G-protein signaling 4 (Homo sapiens), P49798;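 active = B-score, a plate-corrected calcium signal, over three deviations above library mean, with baseline fluorescence within five deviations of library mean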;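 note: RGS4 expression induced by doxycycline in cells with stable M3 receptor; B-score is computed from the integrated fluorescence ratio over baseline after carbachol; higher B-score means a larger calcium signal and so more RGS4 inhibition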
MrgX1 allo act: positive allosteric modulators of MrgX1, primary screen, HEK293 cells, Fluo-4 calcium flux; Mas-related G-protein coupled receptor member X1 (Homo sapiens), Q96LB2; FDSS; stronger effect = higher value; B-score at 10 µM; 0.63% of 310,000 active; AID 588675, 2011;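 active = plate-corrected calcium response at least 3 library SD above typical, normal starting fluorescence, not activating the receptor alone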;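 note: compound read alongside a low EC10 to EC30 dose of BAM8-22 agonist; peak minus trough fluorescence over baseline measured at the second addition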
KCC2 mod: KCC2 cotransporter modulators, thallium flux, primary screen, cell-based, HEK293 KCC2, FluoZin-2 fluorescence, MLSMR | 2.2% of 190,000 active | B-score of Tl+ flux slope (higher = more flux/activation; lower = inhibition) at 10 µM | Solute carrier family 12 member 5 (Homo sapiens), Q9H2X9 | KCC2 cells, thallium flux FluoZin-2 fluorescence;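 active = thallium flux slope and its plate-corrected score both differing from the plate sample mean at a set confidence after two filtering rounds, in either direction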;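 note: slope of fluorescence scaled to starting intensity during 10 to 20 s after thallium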
Target sequence (Q9H2X9 whole entry, looked up): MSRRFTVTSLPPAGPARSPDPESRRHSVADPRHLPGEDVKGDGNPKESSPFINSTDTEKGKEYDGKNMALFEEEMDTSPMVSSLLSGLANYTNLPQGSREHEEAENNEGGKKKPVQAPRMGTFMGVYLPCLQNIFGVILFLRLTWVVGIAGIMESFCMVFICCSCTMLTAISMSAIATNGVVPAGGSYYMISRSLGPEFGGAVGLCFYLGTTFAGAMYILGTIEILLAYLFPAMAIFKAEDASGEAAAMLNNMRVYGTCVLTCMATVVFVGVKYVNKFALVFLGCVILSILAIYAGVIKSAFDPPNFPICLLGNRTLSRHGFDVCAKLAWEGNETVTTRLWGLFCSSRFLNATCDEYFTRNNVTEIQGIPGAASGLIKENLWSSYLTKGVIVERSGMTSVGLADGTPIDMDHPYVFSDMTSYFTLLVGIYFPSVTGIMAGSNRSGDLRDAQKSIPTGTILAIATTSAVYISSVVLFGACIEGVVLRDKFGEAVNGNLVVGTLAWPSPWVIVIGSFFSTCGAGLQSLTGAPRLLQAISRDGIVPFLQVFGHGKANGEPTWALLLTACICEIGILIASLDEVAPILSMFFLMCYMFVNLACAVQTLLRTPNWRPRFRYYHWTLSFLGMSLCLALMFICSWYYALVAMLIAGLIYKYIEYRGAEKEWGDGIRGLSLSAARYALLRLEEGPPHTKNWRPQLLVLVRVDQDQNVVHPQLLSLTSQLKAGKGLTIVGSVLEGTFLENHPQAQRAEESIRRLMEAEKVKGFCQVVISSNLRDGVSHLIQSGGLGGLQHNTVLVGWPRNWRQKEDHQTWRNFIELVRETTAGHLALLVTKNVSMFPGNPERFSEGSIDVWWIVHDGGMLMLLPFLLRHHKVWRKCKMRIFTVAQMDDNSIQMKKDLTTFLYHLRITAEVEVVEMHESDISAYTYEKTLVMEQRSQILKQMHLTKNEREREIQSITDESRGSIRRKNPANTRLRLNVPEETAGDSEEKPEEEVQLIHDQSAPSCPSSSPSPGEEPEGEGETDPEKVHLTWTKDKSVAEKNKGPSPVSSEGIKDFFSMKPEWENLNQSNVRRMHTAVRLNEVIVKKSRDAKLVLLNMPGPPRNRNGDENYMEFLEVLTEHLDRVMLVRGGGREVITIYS
RGS4 act: RGS4 potentiators or activators, primary screen, cell-based, HEK293 M3R inducible RGS4, calcium flux; B-score at 10 µM; carbachol calcium flux Fluo4; stronger effect = lower value; 0.92% of 310,000 active;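 active = B-score of the integrated calcium signal more than 4 SD below the library mean, with starting fluorescence not abnormally high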;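 note: negative B-score means reduced calcium response which marks RGS4 activation or potentiation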
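test system = M3R-expressing HEK293 line, RGS4 induced by doxycycline | probe or stimulus = carbachol at ECmax as muscarinic agonist stimulus | timing = dye loading 30 min 37 °C, buffer rest 30 min RT | signal = calcium dye Fluo4 fluorescence | evaluation = B score from integrated fluorescence ratio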
RGS4 activ val: reduced carbachol calcium response, RGS4-induced M3R cells, confirmation, RGS4 activator project, cell-based, HEK293 M3R/RGS4 inducible, calcium flux, duplicate; inhibition, % at 10 µM; shares compounds with RGS4 act; carbachol calcium flux Fluo4; 89% of 1,100 active;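 active = inhibition above 3 SD of the buffer control wells, cut at about 41% in these data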;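 note: signal is the integrated peak-minus-minimum Fluo4 fluorescence over baseline ratio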
RGS4 act ctr: RGS4 activator counter-screen hit in non-induced cells; inhibition, % at 10 µM; 82% of 1,100 active; HEK293 M3R non-induced RGS4, Fluo4 calcium flux; after carbachol challenge at its EC90; AID 602283; shares compounds with RGS4 act;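 active = inhibition exceeding 3 SD of buffer-only control wells, cut at about 26% in these data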;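 note: percent drop in integrated peak-minus-baseline over baseline Fluo4 ratio after carbachol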
Active calls of the source: *; i = inactive; nt = no result shown. Only some compounds are listed: those with a hit (about 4.7% of all), similar ones and a draw of the others.

SMILES	MrgX1 antag	MrgX1 agonist	RGS4 inh	MrgX1 allo act	KCC2 mod	RGS4 act	RGS4 activ val	RGS4 act ctr
N#CC(C#N)=c1ccc2c(c1)N1C3=C(CCCC3)CC3CCCCC31N=2 (configuration not stated)	i	i	i	i	-1.9	-8.2*	84*	84*
COc1cccc(C2CC(c3ccccc3Cl)n3nc(N)nc3N2)c1 (configuration not stated)	i	i	i	i	nt	i	nt	nt
CC1=NN(C(N)=S)C(=O)C1N=Nc1c(C)cc(C)cc1C (configuration not stated)	i	i	i	i	1.9	i	nt	nt
CC(=O)N1CCN(C(=O)c2ccc3c(c2)OCCO3)CC1	i	i	i	i	nt	i	nt	nt
CCCCC(=O)Nc1ccc(C(=O)NNC(=S)NC(=O)c2ccccc2[N+](=O)[O-])cc1	i	i	i	i	-0.021	i	nt	nt
CCCN(CC(=O)Nc1ccccc1C)C(=O)C1CCN(c2ncnc3sc(C)c(C)c23)CC1	i	i	i	i	nt	-8.7*	64*	27*
CCN(CC)CCC#CC(O)(c1ccccc1)c1ccccc1	i	i	i	i	1.4	-8.1*	93*	89*
CCOc1ccccc1NC(=O)NNS(=O)(=O)c1cc(OC)ccc1OC	i	i	i	i	nt	i	nt	nt
Cc1cccc(OCC(=O)N2CCN(c3nnc(-c4ccccc4)c4ccccc34)CC2)c1	i	i	i	i	-2.7	-8*	78*	30*
Cc1ccnc(NC(=O)c2ccc(NS(=O)(=O)/C=C/c3ccccc3)cc2)c1	i	i	i	i	nt	i	nt	nt
FC(F)(F)c1cc(-c2ccco2)nc(NCc2ccccc2)n1	i	i	i	i	nt	i	nt	nt
CCCCOCC1CC(CC#CCN2CCCCC2)C(=O)O1 (configuration not stated)	nt	nt	nt	nt	-0.012	nt	nt	nt
CN(C(=O)COC(=O)CNC(=O)c1ccc2ccccc2c1)c1c(N)n(Cc2ccccc2)c(=O)[nH]c1=O	i	i	i	i	nt	i	nt	nt
CCOc1cc2sc(N3CCC(C(=O)NCCCN4CCCC4=O)CC3)nc2cc1Br	i	i	i	i	nt	-9.4*	48*	84*
Cc1cc(C(=O)N2CCN(c3ccc([N+](=O)[O-])cc3)CC2)n[nH]1	i	i	i	i	nt	i	nt	nt
Cc1ccc(-n2ncc3c2CCCC3NC(=O)CCc2cnccn2)cc1C (configuration not stated)	i	i	i	i	nt	i	nt	nt
COCCNC(=O)Cn1ccc2cc(S(=O)(=O)N3CCCCCC3)ccc21	i	i	i	i	nt	i	nt	nt
O=C(NCc1cccnc1)C1CCC(CNS(=O)(=O)c2cccc3nsnc23)CC1 (configuration not stated)	i	i	i	i	-0.86	i	nt	nt
CCCOc1ccc(C(O)(CCC)CCN2CCCCC2)cc1 (configuration not stated)	i	i	i	i	0.33	-8.3*	88*	36*
COc1cccc(CN(C)C(=O)c2cc(-c3ccc(OC)c(OC)c3)nc3ccccc23)c1	i	i	i	i	nt	-9.8*	66*	28*
COc1ccc(S(=O)(=O)NC2CC(=O)N(c3ccccc3)C2)cc1C (configuration not stated)	i	i	i	i	nt	i	nt	nt
C=CCNC(=O)/C(C#N)=C/c1ccccc1OCc1ccc(C(=O)OC)cc1	i	i	i	i	0.71	i	nt	nt
Cc1cc(C)c2[nH]c(C)c(CN3CCCCCC3)c(=O)c2c1	i	i	i	i	nt	-11*	42*	84*
O=C(COc1ccccc1)NCC(=O)N/N=C/c1ccc(Br)cc1	i	i	i	i	nt	i	nt	nt
Cc1nc(N2CCN(Cc3ccccc3)CC2)nc2c1C(=O)CC(c1ccco1)C2 (configuration not stated)	i	i	i	i	-1.4	-8.4*	0	0
SMILES	MrgX1 antag	MrgX1 agonist	RGS4 inh	MrgX1 allo act	KCC2 mod	RGS4 act	RGS4 activ val	RGS4 act ctr
CCNCc1ccc(OCc2cccs2)c(OCC)c1	i	i	i	i	-0.64	-8.9*	62*	0
CCCn1c(C(C)NS(=O)(=O)c2ccccc2)n[nH]c1=S (configuration not stated)	i	i	i	i	nt	i	nt	nt
CS(=O)(=O)c1ccccc1C(=O)N(CCC1=CCCCC1)c1c(N)n(Cc2ccccc2)c(=O)[nH]c1=O	i	i	i	i	nt	i	nt	nt
O=C(Nc1cc(Cl)ccc1-n1cncn1)c1ccc([N+](=O)[O-])s1	i	i	i	i	nt	i	nt	nt
O=C(Nc1nc2ccc(S(=O)(=O)N3CCCC3)cc2s1)c1ccco1	i	i	i	i	0.02	-7.6*	0	0
COc1cc(OC)c(OC)cc1/C=C1\Oc2cc(OCC(=O)N3Cc4ccccc4C[C@H]3C(=O)O)ccc2C1=O	i	i	i	i	nt	i	nt	nt
CCOc1ccccc1N1CCN(c2ncnc3scc(-c4ccc(OC)cc4)c23)CC1	i	i	i	i	nt	-11*	90*	43*
CCOC(=O)c1c(NC(C)=O)sc2c(OCCN(CC)CC)c(Br)ccc12	i	i	i	i	0.77	-10*	90*	39*
CCOc1ccc(Br)cc1C1C(C(=O)OC)=C(N)Oc2cc(N(C)C)ccc21 (configuration not stated)	i	i	i	i	0.88	-9.2*	92*	69*
CCOCCN1CCN(c2c(CC)c(C)nc3cc(-c4cc(OC)cc(OC)c4)nn23)CC1	i	i	i	i	-1.1	-7.7*	58*	31*
Cc1ccc(S(=O)(=O)Oc2ccc(/C=N/NC(=O)c3cccnc3)cc2)cc1	i	i	i	i	-2.2	i	nt	nt
COc1ccc(-c2cc3c(=O)n(CC(=O)N4CCCC4)ncn3n2)cc1	i	i	i	i	nt	i	nt	nt
Cc1ccccc1NC(=O)NC1CCCc2ccccc21 (configuration not stated)	i	i	i	i	nt	i	nt	nt
